According to the M2OR odorant receptor database:

biological target: T1, OR4A16 (Homo sapiens) (UniProt Q8NH70); conditions: stereoisomer not certain
T1 sequence (whole entry): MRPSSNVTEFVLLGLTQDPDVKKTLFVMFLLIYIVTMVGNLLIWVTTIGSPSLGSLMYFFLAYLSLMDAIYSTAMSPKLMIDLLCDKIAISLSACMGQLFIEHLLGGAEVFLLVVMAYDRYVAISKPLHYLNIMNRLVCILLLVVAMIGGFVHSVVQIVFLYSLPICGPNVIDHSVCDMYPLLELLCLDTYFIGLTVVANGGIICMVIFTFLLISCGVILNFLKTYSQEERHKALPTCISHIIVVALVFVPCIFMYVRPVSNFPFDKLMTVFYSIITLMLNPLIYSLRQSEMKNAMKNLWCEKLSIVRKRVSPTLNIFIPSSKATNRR
Procedure, shortened: (§1)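 Assay methods differ from source to source, frequently being transient luciferase assays in mammalian cell lines. For each receptor–molecule pair, the label responsive (active) applies when the original authors judged the measured signal statistically different from baseline, and non-responsive (inactive) applies otherwise.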

Compound	odorant receptor agonist call
CC1=NC(C)C(C)S1 (stereo not given)	inactive
CCCC(S)CCOC(C)=O (stereo not given)	inactive
CC1CCCCCCCCCCCCC(=O)C1 (stereo not given)	inactive
CC1=C(O)C(=O)C(C)O1 (stereo not given)	inactive
Cc1cnc(C)c(C)n1	inactive
CC(CO)CS (stereo not given)	inactive
CCCCC(S)C(C)CO (stereo not given)	inactive
CCCCCC(=O)C(C)C(C)=O (stereo not given)	inactive
CCCCCCC=CCCC=O	inactive
CCC1OC(C)=C(O)C1=O (stereo not given)	inactive
CCC(S)C(C)CO (stereo not given)	inactive
CCCCCC(S)C(C)CO (stereo not given)	active
CCC1OC(=O)C(O)=C1C (stereo not given)	inactive
CC(=O)c1c(C)c([N+](=O)[O-])c(C(C)(C)C)c([N+](=O)[O-])c1C	inactive
CC1=C(O)C(=O)OC1C (stereo not given)	inactive

biological target: T2, OR4A47 (Homo sapiens) (UniProt Q6IF82); conditions: stereoisomer not certain
T2 sequence (whole entry): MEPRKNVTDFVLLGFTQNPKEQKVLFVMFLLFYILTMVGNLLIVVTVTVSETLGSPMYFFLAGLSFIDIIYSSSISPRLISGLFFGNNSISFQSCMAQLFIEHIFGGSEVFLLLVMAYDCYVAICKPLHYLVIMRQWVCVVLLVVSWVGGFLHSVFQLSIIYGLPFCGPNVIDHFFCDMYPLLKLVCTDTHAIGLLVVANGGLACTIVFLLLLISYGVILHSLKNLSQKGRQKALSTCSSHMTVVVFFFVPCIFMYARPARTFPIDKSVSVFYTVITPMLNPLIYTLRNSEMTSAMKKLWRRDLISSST
Procedure, shortened: as §1

Compound	odorant receptor agonist call
CC1=NC(C)C(C)S1 (stereo not given)	inactive
CCCC(S)CCOC(C)=O (stereo not given)	inactive
CC1CCCCCCCCCCCCC(=O)C1 (stereo not given)	inactive
CC1=C(O)C(=O)C(C)O1 (stereo not given)	inactive
Cc1cnc(C)c(C)n1	inactive
CC(CO)CS (stereo not given)	inactive
CCCCC(S)C(C)CO (stereo not given)	inactive
CCCCCC(=O)C(C)C(C)=O (stereo not given)	inactive
CCCCCCC=CCCC=O	inactive
CCC1OC(C)=C(O)C1=O (stereo not given)	inactive
CCC(S)C(C)CO (stereo not given)	inactive
CCCCCC(S)C(C)CO (stereo not given)	inactive
CCC1OC(=O)C(O)=C1C (stereo not given)	inactive
CC(=O)c1c(C)c([N+](=O)[O-])c(C(C)(C)C)c([N+](=O)[O-])c1C	inactive
CC1=C(O)C(=O)OC1C (stereo not given)	inactive
